Reference: PMC7433031 (European journal of medicinal chemistry, 2020)
Like-named read-outs stand apart in the source and are kept apart here.

What was measured:
MOLT-4 T-ALL cells = test: MOLT-4 cell viability assay; format: cell-based, human
BCL-XL = BCL-XL (Homo sapiens, UniProt Q07817); test: Western blot of BCL-XL protein levels in MOLT-4 cells; format: cell-based; conditions: 16 h; for BCL-XL degradation in MOLT-4 cells at 100 nM: Western blot (Figure 3)
Procedure, shortened: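 MOLT-4 cells were treated for 16 h with test compound (100 nM for VHL-based, 50 nM for CRBN-based, or a concentration series for DC50). Other runs used 100 nM over a time course, or 16 h exposure followed by washout into drug-free medium. Some cells were pretreated 2 h with 10 μM pomalidomide or 1 μM MG-132. Immunoblot bands were normalized to β-actin and expressed as % remaining versus vehicle.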

[1] = test system: H146 small cell lung cancer cell line; test: H146 cell viability assay; format: cell-based; conditions: Homo sapiens, NCI-H146, 48 h, read-out: IC50 48 h treatment H146
Procedure, shortened: (§1)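 NCI-H146 small-cell lung cancer and RS4;11 B-ALL cells maintained in RPMI 1640 plus 10% FBS and 1% penicillin-streptomycin. Cells seeded at 5×10⁴ to 1×10⁵ per well and treated with test compound for 48 h. Viability measured by tetrazolium-based MTS assay, with IC50 calculated from the viability data.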

human platelets = test: Human platelet viability assay; format: cell-based; conditions: for IC50: Homo sapiens, Platelet, 48 h, read-out: IC50 48 h treatment Platelets
Procedure, shortened: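 Platelets were separated from purchased platelet-rich plasma in acid citrate buffer with 1 μM PGE1 and 0.2 units/mL apyrase (final). Cells were centrifuged and adjusted to 2 × 10⁸/mL in HEPES Tyrode's buffer with 10% FBS, 1 μM PGE1 and 0.2 units/mL apyrase. They were treated for 48 h, with or without a 10 μM pomalidomide block, and read by MTS. IC50 values were curve-fitted. The ratio divides platelet IC50 by 48 h MOLT-4 MTS IC50.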

[2] = test system: RS4;11 B-cell ALL cell line; test: RS4; format: cell-based; conditions: Homo sapiens, RS4-11, 48 h, read-out: IC50 48 h treatment RS4;11
Procedure, shortened: as §1

CLL patients = conditions: cited from earlier work
[3] = Homo sapiens, MOLT-4, 48 h, read-out: IC50 48 h treatment MOLT-4
[4] = Homo sapiens, MOLT-4, 48 h, read-out: IC50, reduction of MOLT-4 cell viability
[5] = read-out: IC50, reduction of MOLT-4 cell viability, MOLT-4 cells, 48 h treatment, means of at least three independent experiments (Tables 1-4)

BCL-XL, sequence (Q07817 whole entry): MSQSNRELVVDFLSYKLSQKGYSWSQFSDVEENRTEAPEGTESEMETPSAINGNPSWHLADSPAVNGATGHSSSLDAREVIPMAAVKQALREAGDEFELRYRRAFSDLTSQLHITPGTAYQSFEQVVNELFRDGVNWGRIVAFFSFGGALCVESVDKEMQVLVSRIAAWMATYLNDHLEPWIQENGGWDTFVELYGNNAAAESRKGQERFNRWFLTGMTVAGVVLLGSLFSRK

Compound: CC1(C)CCC(c2ccc(Cl)cc2)=C(CN2CCN(c3ccc(C(=O)NS(=O)(=O)c4ccc(N[C@H](CCN5CCN(C(=S)NCCOCCOCCNc6cccc7c6C(=O)N([C@@H]6CCC(=O)NC6=O)C7=O)CC5)CSc5ccccc5)c(S(=O)(=O)C(F)(F)F)c4)cc3)CC2)C1 (racemic) [Compound 11b, 4-(4-((2-(4-Chlorophenyl)-5,5-dimethylcyclohex-1-enyl)methyl)piperazin-1-yl)-N-(4-((2R)-4-(4-(2-(2-(2-(2-(2,6-dioxopiperidin-3-yl)-1,3-dioxoisoindolin-4-ylamino)ethoxy)ethoxy)ethylcarbamothioyl)piperazin-1-yl)-1-(phenylthio)butan-2-ylamino)-3-(trifluoromethylsulfonyl)phenylsulfonyl)benzamide]
- fold decrease in potency compared to 11a (MOLT-4 T-ALL cells; MOLT-4, versus 11a): ~ 6 fold

Compound: Cc1ncsc1-c1ccc([C@H](C)NC(=O)[C@@H]2C[C@@H](O)CN2C(=O)[C@@H](NC(=O)CCOCCC(=O)N2CCN(CC[C@H](CSc3ccccc3)Nc3ccc(S(=O)(=O)NC(=O)c4ccc(N5CCN(CC6=C(c7ccc(Cl)cc7)CCC(C)(C)C6)CC5)cc4)cc3S(=O)(=O)C(F)(F)F)CC2)C(C)(C)C)cc1 [Compound 3a, (2S,4R)-1-((S)-2-(3-(3-(4-((R)-3-((4-(N-(4-(4-((4’-Chloro-4,4-dimethyl-3,4,5,6-tetrahydro-[1,1’-biphenyl]-2-yl)methyl)piperazin-1-yl)benzoyl)sulfamoyl)-2-((trifluoromethyl)sulfonyl)phenyl)amino)-4-(phenylthio)butyl)piperazin-1-yl)-3-oxopropoxy)propanamido)-3,3-dimethylbutanoyl)-4-hydroxy-N-((S)-1-(4-(4-methylthiazol-5-yl)phenyl)ethyl)pyrrolidine-2-carboxamide]
- times less potent than 1e in MOLT-4 cell viability (MOLT-4 T-ALL cells; MOLT-4, versus 1e): ~ 4 times

Compound: Cc1ncsc1-c1ccc([C@H](C)NC(=O)[C@@H]2C[C@@H](O)CN2C(=O)[C@@H](NC(=O)CCCCCC(=O)N(C)CC[C@H](CSc2ccccc2)Nc2ccc(S(=O)(=O)NC(=O)c3ccc(N4CCN(CC5=C(c6ccc(Cl)cc6)CCC(C)(C)C5)CC4)cc3)cc2S(=O)(=O)C(F)(F)F)C(C)(C)C)cc1 [Compound 5, N^1-((R)-3-((4-(N-(4-(4-((4’-Chloro-4,4-dimethyl-3,4,5,6-tetrahydro-[1,1’-biphenyl]-2-yl)methyl)piperazin-1-yl)benzoyl)sulfamoyl)-2-((trifluoromethyl)sulfonyl)phenyl)amino)-4-(phenylthio)butyl)-N^7-((S)-1-((2S,4R)-4-hydroxy-2-(((S)-1-(4-(4-methylthiazol-5-yl)phenyl)ethyl)carbamoyl)pyrrolidin-1-yl)-3,3-dimethyl-1-oxobutan-2-yl)-N^1-methylheptanediamide]
- BCL-XL degradation in MOLT-4 cells at 100 nM (BCL-XL): weak BCL-XL degradation

Compound: Cc1ncsc1-c1ccc([C@H](C)NC(=O)[C@@H]2C[C@@H](O)CN2C(=O)[C@@H](NC(=O)CCCCCCN(C)CC[C@H](CSc2ccccc2)Nc2ccc(S(=O)(=O)NC(=O)c3ccc(N4CCN(CC5=C(c6ccc(Cl)cc6)CCC(C)(C)C5)CC4)cc3)cc2S(=O)(=O)C(F)(F)F)C(C)(C)C)cc1 [Compound 6c, (2S,4R)-1-((S)-2-(7-(((R)-3-((4-(N-(4-(4-((4’-Chloro-4,4-dimethyl-3,4,5,6-tetrahydro-[1,1’-biphenyl]-2-yl)methyl)piperazin-1-yl)benzoyl)sulfamoyl)-2-((trifluoromethyl)sulfonyl)phenyl)amino)-4-(phenylthio)butyl)(methyl)amino)heptanamido)-3,3-dimethylbutanoyl)-4-hydroxy-N-((S)-1-(4-(4-methylthiazol-5-yl)phenyl)ethyl)pyrrolidine-2-carboxamide]
- BCL-XL degradation in MOLT-4 cells at 100 nM (BCL-XL): the most potent degrader among its analogs

Compound: CC1(C)CCC(c2ccc(Cl)cc2)=C(CN2CCN(c3ccc(C(=O)NS(=O)(=O)c4ccc(N[C@H](CCN5CCN(CCOCCOCCOCCNc6cccc7c6C(=O)N(C6CCC(=O)NC6=O)C7=O)CC5)CSc5ccccc5)c(S(=O)(=O)C(F)(F)F)c4)cc3)CC2)C1 (stereo partly drawn) [Compound 12c, 4-(4-((4’-Chloro-4,4-dimethyl-3,4,5,6-tetrahydro-[1,1’-biphenyl]-2-yl)methyl)piperazin-1-yl)-N-((4-(((2R)-4-(4-(2-(2-(2-(2-((2-(2,6-dioxopiperidin-3-yl)-1,3-dioxoisoindolin-4-yl)amino)ethoxy)ethoxy)ethoxy)ethyl)piperazin-1-yl)-1-(phenylthio)butan-2-yl)amino)-3-((trifluoromethyl)sulfonyl)phenyl)sulfonyl)benzamide]
- IC50 [1]: 24.6 nM
- IC50 (human platelets): 1560 nM
- IC50 (MOLT-4 T-ALL cells; [3]): 17.3 nM
- IC50 (MOLT-4 T-ALL cells; [4]): 17.3 nM
- IC50 [2]: 38.5 nM

Compound: CN(CCCCCCCn1cc(COCCOCCNc2cccc3c2C(=O)N(C2CCC(=O)NC2=O)C3=O)nn1)CC[C@H](CSc1ccccc1)Nc1ccc(S(=O)(=O)NC(=O)c2ccc(N3CCN(CC4=C(c5ccc(Cl)cc5)CCC(C)(C)C4)CC3)cc2)cc1S(=O)(=O)C(F)(F)F (stereo partly drawn) [Compound 15a, 4-(4-((4’-Chloro-4,4-dimethyl-3,4,5,6-tetrahydro-[1,1’-biphenyl]-2-yl)methyl)piperazin-1-yl)-N-((4-(((2R)-4-((7-(4-((2-(2-((2-(2,6-dioxopiperidin-3-yl)-1,3-dioxoisoindolin-4-yl)amino)ethoxy)ethoxy)methyl)-1H-1,2,3-triazol-1-yl)heptyl)(methyl)amino)-1-(phenylthio)butan-2-yl)amino)-3-((trifluoromethyl)sulfonyl)phenyl)sulfonyl)benzamide]
- IC50 [1]: 61.7 nM
- IC50 (human platelets): 6250 nM
- IC50 (MOLT-4 T-ALL cells; [3]): 29.2 nM
- IC50 (MOLT-4 T-ALL cells; [4]): 29.2 nM
- BCL-XL degradation in MOLT-4 cells at 50 nM (BCL-XL; 50 nM, Western blot (Figure 4)): better BCL-XL degraders than their amide analogs
- IC50 [2]: 62.2 nM

Compound: CN(CCCNc1cccc2c1C(=O)N(C1CCC(=O)NC1=O)C2=O)CC[C@H](CSc1ccccc1)Nc1ccc(S(=O)(=O)NC(=O)c2ccc(N3CCN(CC4=C(c5ccc(Cl)cc5)CCC(C)(C)C4)CC3)cc2)cc1S(=O)(=O)C(F)(F)F (stereo partly drawn) [Compound 16a, 4-(4-((4’-Chloro-4,4-dimethyl-3,4,5,6-tetrahydro-[1,1’-biphenyl]-2-yl)methyl)piperazin-1-yl)-N-((4-(((2R)-4-((3-((2-(2,6-dioxopiperidin-3-yl)-1,3-dioxoisoindolin-4-yl)amino)propyl)(methyl)amino)-1-(phenylthio)butan-2-yl)amino)-3-((trifluoromethyl)sulfonyl)phenyl)sulfonyl)benzamide]
- IC50 [1]: 70.2 nM
- IC50 (human platelets): 3300 nM
- IC50 (MOLT-4 T-ALL cells; [3]): 32.5 nM
- IC50 (MOLT-4 T-ALL cells; [4]): 32.5 nM
- IC50 [2]: 129 nM

Compound: CC1(C)CCC(CN2CCN(c3ccc(C(=O)NS(=O)(=O)c4ccc(NCC5CCOCC5)c([N+](=O)[O-])c4)c(Oc4cnc5[nH]ccc5c4)c3)CC2)=C(c2ccc(Cl)cc2)C1 [venetoclax]
- complete remission rate (CLL patients): 20%
- overall response rate (CLL patients): 71–79%

Compound: (2S,4R)-1-((S)-2-(2-(2-(2-(4-((R)-3-((4-(N-(4-(4-((4’-Chloro-4,4-dimethyl-3,4,5,6-tetrahydro-[1,1’-biphenyl]-2-yl)methyl)piperazin-1-yl)benzoyl)sulfamoyl)-2-((trifluoromethyl)sulfonyl)phenyl)amino)-4-(phenylthio)butyl)piperazin-1-yl)ethoxy)ethoxy)acetamido)-3,3-dimethylbutanoyl)-4-hydroxy-N-((S)-1-(4-(4-methylthiazol-5-yl)phenyl)ethyl)pyrrolidine-2-carboxamide [Compound 4b]
- times less potent than 4a in reducing MOLT-4 cell viability (MOLT-4 T-ALL cells; MOLT-4, versus 4a): ~ 6 times
- IC50 (MOLT-4 T-ALL cells; [5]): 914 nM
- BCL-XL degradation in MOLT-4 cells at 100 nM (BCL-XL): slightly more potent in inducing BCL-XL degradation than 4a

Compound: (2S,4R)-1-((S)-2-(2-(2-(4-((R)-3-((4-(N-(4-(4-((4’-Chloro-4,4-dimethyl-3,4,5,6-tetrahydro-[1,1’-biphenyl]-2-yl)methyl)piperazin-1-yl)benzoyl)sulfamoyl)-2-((trifluoromethyl)sulfonyl)phenyl)amino)-4-(phenylthio)butyl)piperazin-1-yl)ethoxy)acetamido)-3,3-dimethylbutanoyl)-4-hydroxy-N-((S)-1-(4-(4-methylthiazol-5-yl)phenyl)ethyl)pyrrolidine-2-carboxamide [Compound 4a]
- IC50 (MOLT-4 T-ALL cells; [5]): 151 nM

Compound: navitoclax [ABT-263, reference compound]
- selectivity for MOLT-4 cells over human platelets (human platelets; MOLT-4 versus human platelets): no selectivity
- IC50 ratio between human platelets and MOLT-4 cells (human platelets; platelets IC50 / MOLT-4 IC50, 48 h): 1.1
